Assay [1] is described as follows: Reversible inhibition of PP2A using p-NPP as substrate assessed as recovery of enzyme activity at 100 uM pretreated for […] followed by 4 hrs dialysis by spectrophotometry relative to control. Details: scale not given: the % may be the effect or the level left. A digest of the protocol:
(§1)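 PP2A (0.07 U) was mixed 1:1 by volume with inhibitor solutions in 5% MeOH/H2O (20–100 µM before mixing) at 37 °C; controls got 5% MeOH/H2O alone. Buffer: 50 mM Tris, 2 mM MnCl2, 1.1 mM EDTA, 1.3 mM DTT, 0.125 mg/mL BSA. Samples were dialysed against buffer for 4 h at 5–7 °C, then given p-NPP (7.8 mM final) for 2 h at 37 °C; A405 read against control.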

Assay [2] can be described thus: Inhibition of protein phosphatase 1.
Assay [3] in a line: Inhibition of PP2A using p-NPP as substrate pretreated for 1 hr by spectrophotometry.
Assay [4] is described as follows: Reversible inhibition of PP2A using p-NPP as substrate assessed as recovery of enzyme activity at 80 uM […] followed by 4 hrs dialysis by spectrophotometry relative to control. On the set-up: scale not given: the % may be the effect or the level left.
The nature of assay [5]: Irreversible inhibition of PP2A using p-NPP as substrate assessed as recovery of enzyme activity pretreated for 1 hr followed by 4 hrs dialysis by spectrophotometry. A digest of the protocol:
as §1

SMILES strings stand for the structures. Activity calls are given as the source filed them. The rule behind the calls is not given here. Numbered stars: 1 amine (or outer) side, 2 acyl side, 3 side chain; on linkers, the order of the positions; unused ones are H or OH. Bridge positions count the residues as written; N and C are the ends. Square brackets hold non-standard residues; d marks the D form. Peptide text beside a SMILES is read from it. Adda = CO[C@@H](Cc1ccccc1)[C@@H](C)/C=C(C)/C=C/[C@H](N[*:1])[C@H](C)C(=O)[*:2]; dAsp(3S-Me) = C[C@H](C(=O)[*:3])[C@@H](N[*:1])C(=O)[*:2]; d(γGlu) = O=C(O)[C@@H](CCC(=O)[*:2])N[*:1]; NMeDha = C=C(NC)C(=O)O

Turning to `C=C1[C@@H](O)[C@@H]2O[C@]3(CC[C@H](/C=C/[C@@H](C)[C@@H]4CC(CO)=C[C@@]5(O[C@H](C[C@@](C)(O)C(=O)O)CC[C@H]5O)O4)O3)CC[C@H]2O[C@@H]1[C@@H](O)C[C@H](C)[C@H]1O[C@@]2(CCCCO2)CC[C@H]1C`, the Activity in assay [1] worked out at 113%. In assay [2], the inhibition entry was “Active”. In addition, the IC50 in assay [3] came to 1.34 nM.

Turning to `C=C1[C@@H](O)[C@@H]2O[C@]3(CC[C@H](/C=C/[C@@H](C)[C@@H]4CC(C)=C[C@@]5(O[C@H](C[C@@](C)(O)C(=O)O)CC[C@H]5O)O4)O3)CC[C@H]2O[C@@H]1[C@@H](O)C[C@H](C)[C@H]1O[C@@]2(CCCCO2)CC[C@H]1C`, the inhibition result in assay [2] and in assay [3] was “Active” in each case.

Turning to `C=C1[C@@H](O)[C@@H]2O[C@]3(CC[C@H](/C=C/[C@@H](C)[C@@H]4CC(C)=C[C@@]5(O[C@H](C[C@@](C)(O)C(=O)O)CC[C@H]5O)O4)O3)CC[C@H]2O[C@@H]1[C@@H](O)C[C@H](C)[C@H]1O[C@]2(CC[C@H]1C)CC(O)CCO2` (stereo partly specified), in assay [2], the inhibition result was “Active”. For the same compound, in assay [3], the IC50 is 0.94 nM.

Regarding `C=C1[C@@H](O)[C@@H]2O[C@]3(CC[C@H](/C=C/[C@@H](C)[C@@H]4CC(C=O)=C[C@@]5(O[C@H](C[C@@](C)(O)C(=O)O)CC[C@H]5O)O4)O3)CC[C@H]2O[C@@H]1[C@@H](O)C[C@H](C)[C@H]1O[C@@]2(CCCCO2)CC[C@H]1C`, the inhibition result in assay [2] is “Active”. Further, the half-maximal inhibitory concentration (IC50) in assay [3] amounted to 3.98 nM. In assay [4], the Activity was 117%.

Consider `C=C1C(=O)N[C@H](C)C(=O)N[C@@H](CC(C)C)C(=O)N[C@@H](C(=O)O)[C@H](C)C(=O)N[C@@H](CCCNC(=N)N)C(=O)N[C@@H](/C=C/C(C)=C/[C@H](C)[C@H](Cc2ccccc2)OC)[C@H](C)C(=O)N[C@@H](C(=O)O)CCC(=O)N1C` (R[Adda][d(γGlu)][NMeDha][dA]L[dAsp(3S-Me)]-OH; lactam N-7), for which, in assay [5], the inhibition entry is “Active”.

The values are drawn from ChEMBL document CHEMBL2034894, “The structures of three metabolites of the algal hepatotoxin okadaic acid produced by oxidation with human cytochrome P450” (Bioorg Med Chem, 2012).
